Measurements published in ChEMBL document CHEMBL1122905, “4-Deoxypyrido[1',2':1,2]imidazo[5,4-c]rifamycin SV derivatives. A new series of semisynthetic rifamycins with high antibacterial activity and low gastroenteric absorption” (1985).
Values after ≈ are worked out from the molar mass of the structure shown.

Legend:
Klebsiella pneumoniae = test: Antimicrobial activity derived as minimum inhibitory concentration are determined using brain-heart infusion medium against Klebsiella Pneumoniae Ottaviani; format: functional
Method in brief: (§1)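 Broth dilution in brain-heart infusion. Inoculum 10^6 cells/mL. MIC taken as the lowest antibiotic concentration preventing visible growth after 24 h at 35 °C.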

Pseudomonas aeruginosa = test: Antimicrobial activity derived as minimum inhibitory concentration are determined using brain-heart infusion medium against Pseudomonas aeruginosa ATCC 10145; format: functional; method in brief: as §1
Salmonella paratyphi = test: Antimicrobial activity derived as minimum inhibitory concentration are determined using brain-heart infusion medium against Salmonella paratyphi B0248 K(Sclavo); format: functional, Salmonella enterica subsp. enterica serovar Paratyphi A; conditions: Salmonella enterica
Method in brief: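 Broth dilution in brain-heart infusion. Inoculum 10^6 cells/mL. Incubated 24 h at 35 °C. MIC taken as the lowest antibiotic concentration that prevented visible growth.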

Staphylococcus aureus [1] = test: Effective dose against Staphylococcus aureus in mice for peroral administration.; format: functional; conditions: po
Staphylococcus aureus [2] = test: Effective dose against Staphylococcus aureus in mice for subcutaneous administration.; format: functional; conditions: sc
Escherichia coli = test: Antimicrobial activity derived as minimum inhibitory concentration are determined using brain-heart infusion medium against Escherichia coli ML/35.; format: functional; method in brief: as §1
Staphylococcus aureus [3] = test: Antimicrobial activity derived as minimum inhibitory concentration are determined using brain-heart infusion medium against Staphylococcus aureus 209 P(FDA); format: functional; method in brief: as §1
Staphylococcus aureus [4] = test: Effective dose against infection of the mice due to Staphylococcus aureus administered perorally; format: functional; conditions: po

Row | SMILES | MIC (Klebsiella pneumoniae) | MIC (Pseudomonas aeruginosa) | MIC (Salmonella paratyphi) | ED50 (Staphylococcus aureus [1]) | ED50 (Staphylococcus aureus [2]) | MIC (Escherichia coli) | MIC (Staphylococcus aureus [3]) | ED50 (Staphylococcus aureus [4])
1 | COC1/C=C/OC2(C)Oc3c(C)c(O)c4c(O)c(c5c([n-]c6c7ccccc7cc[n+]65)c4c3C2=O)NC(=O)/C(C)=C\C=C\C(C)C(O)C(C)C(O)C(C)C(OC(C)=O)C1C (centres undefined) | 12 µg/mL (≈ 14.6 µM) | 0.7 µg/mL (≈ 0.852 µM) | 3 µg/mL (≈ 3.65 µM) | 2.22 mg/kg | 0.81 mg/kg | 12 µg/mL (≈ 14.6 µM) | < 0.005 µg/mL | 
2 | COC1/C=C/OC2(C)Oc3c(C)c(O)c4c(O)c(c(-[n+]5cccc(C(N)=O)c5)c(O)c4c3C2=O)NC(=O)/C(C)=C\C=C\C(C)C(O)C(C)C(O)C(C)C(OC(C)=O)C1C.[Br-] (centres undefined) | > 50 µg/mL | > 50 µg/mL | > 50 µg/mL | > 20 mg/kg |  | > 50 µg/mL | 0.1 µg/mL | 
3 | COC1/C=C/OC2(C)Oc3c(C)c(O)c4c(O)c(c5c([n-]c6c(C)ccc[n+]65)c4c3C2=O)NC(=O)/C(C)=C\C=C\C(C)C(O)C(C)C(O)C(C)C(OC(C)=O)C1C (centres undefined) | 6 µg/mL (≈ 7.63 µM) | 0.7 µg/mL (≈ 0.891 µM) | 6 µg/mL (≈ 7.63 µM) | > 10 mg/kg | 0.47 mg/kg | 6 µg/mL (≈ 7.63 µM) | < 0.005 µg/mL | 
4 | COC1/C=C/OC2(C)Oc3c(C)c(O)c4c(O)c(c5c([n-]c6cccc[n+]65)c4c3C2=O)NC(=O)/C(C)=C\C=C\C(C)C(O)C(C)C(O)C(C)C(OC(C)=O)C1C (centres undefined) | 6 µg/mL (≈ 7.77 µM) | 6 µg/mL (≈ 7.77 µM) | 3 µg/mL (≈ 3.89 µM) | 10.3 mg/kg | 0.21 mg/kg | 3 µg/mL (≈ 3.89 µM) | < 0.005 µg/mL | 
5 | CO[C@H]1/C=C/O[C@@]2(C)Oc3c(C)c(O)c4c(O)c(c(/C=N/N5CCN(C)CC5)c(O)c4c3C2=O)NC(=O)/C(C)=C\C=C\[C@H](C)[C@H](O)[C@@H](C)[C@@H](O)[C@@H](C)[C@H](OC(C)=O)[C@@H]1C [RIFAMPIN] | 25 µg/mL (≈ 30.4 µM) | 12 µg/mL (≈ 14.6 µM) | 12 µg/mL (≈ 14.6 µM) | 0.14 mg/kg | 0.14 mg/kg | 6 µg/mL (≈ 7.29 µM) | < 0.005 µg/mL | 
6 | COC1/C=C/OC2(C)Oc3c(C)c(O)c4c(O)c(c(-[n+]5ccc(C(C)(C)C)cc5)c(O)c4c3C2=O)NC(=O)/C(C)=C\C=C\C(C)C(O)C(C)C(O)C(C)C(OC(C)=O)C1C.[Br-] (centres undefined) | > 50 µg/mL | > 50 µg/mL | > 50 µg/mL |  |  | > 50 µg/mL | 0.01 µg/mL | 
7 | COC1/C=C/OC2(C)Oc3c(C)c(O)c4c(O)c(c(-[n+]5ccccc5)c(O)c4c3C2=O)NC(=O)/C(C)=C\C=C\C(C)C(O)C(C)C(O)C(C)C(OC(C)=O)C1C.[Br-] (centres undefined) | > 50 µg/mL | 12 µg/mL | 50 µg/mL | > 20 mg/kg |  | > 50 µg/mL | 0.005 µg/mL | 
8 | CC[N+](CC)(CC)c1c2c(O)c3c(O)c(C)c4c(c3c1O)C(=O)C(C)(O/C=C/C(OC)C(C)C(OC(C)=O)C(C)C(O)C(C)C(O)C(C)/C=C/C=C(/C)C(=O)N2)O4.[Br-] (centres undefined) | 50 µg/mL | 12 µg/mL | 25 µg/mL | > 20 mg/kg |  | > 50 µg/mL | 0.005 µg/mL | 
9 | COC1/C=C/OC2(C)Oc3c(C)c(O)c4c(O)c(c5c([n-]c6ccc(OCc7ccccc7)c[n+]65)c4c3C2=O)NC(=O)/C(C)=C\C=C\C(C)C(O)C(C)C(O)C(C)C(OC(C)=O)C1C (centres undefined) | > 50 µg/mL | 50 µg/mL (≈ 56.9 µM) | > 50 µg/mL |  |  | 50 µg/mL (≈ 56.9 µM) | < 0.005 µg/mL | 
10 | COC1/C=C/OC2(C)Oc3c(C)c(O)c4c(O)c(c5c([n-]c6ccc(C)c[n+]65)c4c3C2=O)NC(=O)/C(C)=C\C=C\C(C)C(O)C(C)C(O)C(C)C(OC(C)=O)C1C (centres undefined) | 12 µg/mL (≈ 15.3 µM) | 3 µg/mL (≈ 3.82 µM) | 6 µg/mL (≈ 7.63 µM) | > 5 mg/kg | > 2.5 mg/kg | 6 µg/mL (≈ 7.63 µM) | < 0.005 µg/mL | 
11 | COC1/C=C/OC2(C)Oc3c(C)c(O)c4c(O)c(c5c([n-]c6cc(C)cc[n+]65)c4c3C2=O)NC(=O)/C(C)=C\C=C\C(C)C(O)C(C)C(O)C(C)C(OC(C)=O)C1C (centres undefined) | 25 µg/mL (≈ 31.8 µM) | 15 µg/mL (≈ 19.1 µM) | 6 µg/mL (≈ 7.63 µM) |  |  | 6 µg/mL (≈ 7.63 µM) | < 0.005 µg/mL | > 10 mg/kg
12 | COC(=O)c1ccc[n+](-c2c3c(O)c4c(O)c(C)c5c(c4c2O)C(=O)C(C)(O/C=C/C(OC)C(C)C(OC(C)=O)C(C)C(O)C(C)C(O)C(C)/C=C/C=C(/C)C(=O)N3)O5)c1.[Br-] (centres undefined) | > 50 µg/mL | > 50 µg/mL | 25 µg/mL |  |  | > 50 µg/mL | 0.07 µg/mL | 
